Screening data (PubChem BioAssay)
KCNK3 inh = human KCNK3 channel inhibition, primary screen; B-score at 10 µM; 340,000 compounds, 0.84% hits; CHO-KCNK3 thallium flux, FluxOR fluorescence; stronger effect = lower value;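 active = B-score under library mean minus 4 SD, starting fluorescence ratio at most library mean plus 5 SD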;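 note: more negative B-score means stronger inhibition of thallium flux through KCNK3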
KCNQ1 block = blocks the human KCNQ1 potassium channel | CHO-K1 KCNQ1, FluxOR thallium flux fluorescence; stronger effect = higher value | 310,000 compounds, 1.3% hits | AID 2642 | B-score at 10 µM | P51787;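 active = compounds whose thallium flux B-score, printed positive for inhibition, exceeds three library SD while starting fluorescence stays within three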;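 note: channel opened by potassium depolarization with thallium stimulus after 20 min compound exposure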
hERG protect = compounds protecting human hERG from proarrhythmic drug block | Q12809 | CHO-hERG, FluxOR thallium flux, dofetilide IC70 present | 310,000 compounds, 0.51% hits | activation (rescue from dofetilide block), less the hit threshold, % at 10 µM;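 active = activation above the mean of controls blocked by dofetilide plus 5 SD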;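 note: thallium influx through hERG after potassium depolarization seen as dye fluorescence rise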
KCNQ1 act = potentiators or activators of human KCNQ1 potassium channel | CHO-K1 KCNQ1, thallium flux FluxOR fluorescence; stronger effect = higher value | B-score at 10 µM | 310,000 compounds, 0.35% hits | AID 2648;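 active = fluorescence ratio B-score, a plate-corrected score, at least three library SD, with initial intensity B-score within 5 SD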
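System: CHO-K1 cells stably expressing KCNQ1 / Medium: assay buffer for compound exposure, DMSO matched across wells / Reagent: thallium- and potassium-containing depolarizing buffer / Compound: one concentration, matched DMSO / Incubation: 20 min compound pretreatment at room temperature / Measured by: kinetic FluxOR fluorescence, 10 s baseline plus 110 s post-stimulus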
Kir21 inh = Kir2.1 (mouse) channel inhibition | AID 1672 | B-score at 10 µM | HEK293-Kir2.1, FluxOR thallium flux fluorescence; stronger effect = lower value | P35561 | 310,000 compounds, 0.85% hits;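 active = fluorescence ratio B-score at or below minus 3 SD of library scores, with starting-brightness B-score within 2 SD, cut at about -4.2 in these data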;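 note: channel flux triggered by added potassium and thallium sulfate stimulus; B-score of peak minus minimum fluorescence over baseline after thallium stimulus; more negative B-score means stronger Kir2.1 block with less thallium influx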
Target sequence (P35561 whole entry, looked up): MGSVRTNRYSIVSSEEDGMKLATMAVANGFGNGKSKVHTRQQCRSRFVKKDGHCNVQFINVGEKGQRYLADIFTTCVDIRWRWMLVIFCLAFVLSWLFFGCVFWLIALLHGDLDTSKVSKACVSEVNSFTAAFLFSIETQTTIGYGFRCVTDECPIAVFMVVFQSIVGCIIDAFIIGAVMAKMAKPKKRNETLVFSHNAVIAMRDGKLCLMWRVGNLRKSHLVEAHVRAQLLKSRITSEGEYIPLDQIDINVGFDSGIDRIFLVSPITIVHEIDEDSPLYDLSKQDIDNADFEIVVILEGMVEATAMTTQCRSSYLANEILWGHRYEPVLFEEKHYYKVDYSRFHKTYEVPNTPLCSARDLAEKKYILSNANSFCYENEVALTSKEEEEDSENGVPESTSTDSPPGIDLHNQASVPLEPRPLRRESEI
KCNK9 inh = human KCNK9 channel inhibition. Q9NPC2. HEK293 KCNK9, FluxOR thallium flux fluorescence; stronger effect = lower value. 310,000 compounds, 1.2% hits. B-score at 10 µM;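 active = ratio B-score over 3 SD below the library mean, with starting fluorescence within 5 SD of its mean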;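 note: negative B-score means less thallium flux so channel inhibition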
KCNK9 block conf = human KCNK9 inhibitor confirmation | shares compounds with KCNK9 inh | HEK293 KCNK9 cells, FluxOR thallium flux fluorescence | inhibition, % at 10 µM | 4,900 compounds, 43% hits;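 active = thallium signal inhibited by more than 5 SD of the compound-free buffer control wells, on both duplicate plates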;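 note: 0% = assay buffer control wells without compound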
Kir2-1 spec = selectivity of KCNK9 modulators against mouse Kir2.1; Kir2.1 cells, FluxOR thallium flux fluorescence; 4,900 compounds, 4% hits; shares compounds with KCNK9 inh; inhibition, % at 10 µM; AID 492993;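 active = thallium signal drop more than 5 SD beyond the mean of the no-compound control wells, seen in both duplicate plates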;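 note: signal is fluorescence rise after thallium addition divided by baseline fluorescence; plate controls were assay buffer only for no effect and full block by chlorpromazine control for full effect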
HEK293 Tl ctr = non-induced cell nonspecific activity of KCNK9 modulators | shares compounds with KCNK9 inh | non-induced KCNK9-HEK293, FluxOR thallium flux | inhibition, % at 10 µM | 4,900 compounds, 40% hits;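 active = thallium signal drop beyond 5 SD of the untreated control mean, on both duplicate plates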;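 note: plate controls were buffer only IC0 wells for no effect and SID17386958 at its maximal inhibitory level for full effect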
* marks the source's active call; other numbers are inactive results. Sampled rows, rich in hits. Any-hit rate of the full collection: about 3.7%.

How did COc1ccc([C@H]2CC(=O)C=C(c3cccc4c3Oc3ccccc3S4)C2)cc1OC do in these assays?
KCNK3 inh: inactive

Results for CCN(C(=O)CSc1nnc(COc2cccc(C)c2)o1)c1nc(C)cs1 ?
KCNK3 inh: inactive; KCNQ1 block: inactive; hERG protect: -10.3; KCNQ1 act: inactive; Kir21 inh: 0.18; KCNK9 inh: inactive

How did CSc1ccc(C(=O)C2CCCN(Cc3ccc(N4CCNC4=O)cc3)C2)cc1 (centres undefined) do in these assays?
KCNK3 inh: inactive; KCNQ1 block: inactive; hERG protect: -6.5; KCNQ1 act: inactive; Kir21 inh: -1.76; KCNK9 inh: inactive

What do the screens show for `COC(=O)C(C)Oc1cc(OC(C)C(=O)OC)c2c(C)c(Cl)c(=O)oc2c1` (centres undefined)?
KCNK3 inh: inactive; KCNQ1 block: inactive; hERG protect: -9.7; KCNQ1 act: inactive; Kir21 inh: 2.58; KCNK9 inh: inactive; KCNK9 block conf: inactive; Kir2-1 spec: inactive; HEK293 Tl ctr: inactive

What do the screens show for `Cc1onc(-c2ccc(Cl)cc2)c1-c1ccnn1S(=O)(=O)c1cccc(C(F)(F)F)c1`?
KCNK3 inh: inactive; KCNQ1 block: inactive; hERG protect: -12.5; KCNQ1 act: inactive; Kir21 inh: 1.33; KCNK9 inh: -11*; KCNK9 block conf: 55.0%*; Kir2-1 spec: inactive; HEK293 Tl ctr: 47.0%*

Results for CC1(C)Cc2c(sc3c2c(=N)n(Cc2ccco2)c(=O)n3Cc2ccccc2)CO1 ?
KCNK3 inh: inactive; KCNQ1 block: inactive; hERG protect: -7.4; KCNQ1 act: inactive; Kir21 inh: -2.19; KCNK9 inh: inactive

How did CSc1ccccc1NC(=O)Nc1ccc(F)c(Cl)c1 do in these assays?
KCNK3 inh: inactive; KCNQ1 block: inactive; hERG protect: -11.3; KCNQ1 act: inactive; Kir21 inh: 0.7; KCNK9 inh: inactive

How did NC(=O)CC[C@H](NC(=O)c1ccc(F)cc1)C(=O)N1CCN(Cc2ccc3c(c2)OCO3)CC1 do in these assays?
KCNK3 inh: inactive

Results for CCCNC(=O)c1ccc(N2CCC3(CC2)CC(c2ccccc2)=NO3)c([N+](=O)[O-])c1 ?
KCNK3 inh: inactive; KCNQ1 block: inactive; hERG protect: -7.0; KCNQ1 act: inactive; Kir21 inh: 0.19; KCNK9 inh: inactive

What do the screens show for `COc1cc(C)c(C(=O)Oc2cc(C)c(C(=O)O)c(O)c2C)c(OC)c1C`?
KCNK3 inh: inactive; KCNQ1 block: inactive; hERG protect: -9.2; KCNQ1 act: inactive; Kir21 inh: -0.02; KCNK9 inh: inactive; KCNK9 block conf: inactive; Kir2-1 spec: inactive; HEK293 Tl ctr: inactive

Results for CCCCCCC1/C(=N\NC(=O)c2ccccc2)CCC1C(=O)OC (centres undefined) ?
KCNK3 inh: inactive; KCNQ1 block: inactive; hERG protect: -8.2; KCNQ1 act: inactive; Kir21 inh: -0.06; KCNK9 inh: inactive

How did O=[N+]([O-])c1ccc(COc2cccc(CNc3ccc(Br)cc3)c2)cc1 do in these assays?
KCNK3 inh: inactive; KCNQ1 block: inactive; hERG protect: -15.8; KCNQ1 act: inactive; Kir21 inh: 1.2; KCNK9 inh: -10.2*; KCNK9 block conf: inactive; Kir2-1 spec: inactive; HEK293 Tl ctr: 37.0%*

Results for O=C(c1ccc(Cl)cc1)C1CCCN(C(=O)/C=C/c2ccccn2)C1 (centres undefined) ?
KCNK3 inh: inactive; KCNQ1 block: inactive; hERG protect: -9.1; KCNQ1 act: inactive; Kir21 inh: 0.43; KCNK9 inh: inactive; KCNK9 block conf: inactive; Kir2-1 spec: inactive; HEK293 Tl ctr: inactive

Results for Cc1ccc(-c2csc(NC(=O)c3cccc(C)c3)c2C(=O)O)cc1 ?
KCNK3 inh: inactive; KCNQ1 block: inactive; hERG protect: -9.4; KCNQ1 act: inactive; Kir21 inh: 0.33; KCNK9 inh: inactive; KCNK9 block conf: inactive; Kir2-1 spec: inactive; HEK293 Tl ctr: inactive

How did O=C(O)CN1C(=O)/C(=C\c2cccc(OCc3ccc(Cl)cc3)c2)SC1=S do in these assays?
KCNK3 inh: inactive; KCNQ1 block: inactive; hERG protect: -10.6; KCNQ1 act: inactive; Kir21 inh: -1.1; KCNK9 inh: inactive; KCNK9 block conf: inactive; Kir2-1 spec: inactive; HEK293 Tl ctr: inactive

Results for O=C(NCc1ccccc1)c1onc(CSc2ccccn2)c1C(=O)NCc1ccccc1 ?
KCNK3 inh: inactive; KCNQ1 block: inactive; hERG protect: -6.5; KCNQ1 act: inactive; Kir21 inh: 0.58; KCNK9 inh: inactive; KCNK9 block conf: inactive; Kir2-1 spec: inactive; HEK293 Tl ctr: inactive

What do the screens show for `Cc1cccc(OCCC(=O)Nc2ccc(C)c(S(=O)(=O)N3CCCCC3)c2)c1`?
KCNK3 inh: inactive; KCNQ1 block: inactive; hERG protect: -1.0; KCNQ1 act: inactive; Kir21 inh: 0; KCNK9 inh: inactive; KCNK9 block conf: inactive; Kir2-1 spec: inactive; HEK293 Tl ctr: inactive

What do the screens show for `CCCc1nc2ccccc2c(=O)n1/N=C/c1ccccc1O`?
KCNK3 inh: inactive; KCNQ1 block: 6*; hERG protect: -16.2; KCNQ1 act: inactive; Kir21 inh: -0.12; KCNK9 inh: -8.4*; KCNK9 block conf: 60.0%*; Kir2-1 spec: inactive; HEK293 Tl ctr: 30.0%*

How did COC(=O)C1=NNC(C(=O)OC)C1c1ccccc1 (centres undefined) do in these assays?
KCNK3 inh: inactive

Results for Cc1cccc(NC(=O)CSCc2cc(=O)n3nc(C4CC4)sc3n2)c1 ?
KCNK3 inh: inactive; KCNQ1 block: inactive; hERG protect: -5.1; KCNQ1 act: inactive; Kir21 inh: 0.82; KCNK9 inh: inactive
